# From PubChem BioAssay
# Calls of active or inactive are those of the source.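 The calls were made as follows, unless noted: active = inhibition of the reporter signal at or above 50%; inactive = inhibition below 50%.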
# Columns and labels:
# [1] = inhibitors of TNFa-induced NFkB p65 translocation, primary screen, imaging, HUVEC, MLSMR starter and 10KST1 sets (AID 438;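 active = inhibition above 20% together with a positive visual image hit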;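 also: compound added about 3h40 before a 20 min TNFalpha stimulation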;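 as to inhibition: signal is the nuclear over cytoplasmic p65 intensity ratio per well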); conditions: HUVEC TNFa-induced p65 nuclear translocation; cell count: measured here: nuclei count (cytotoxicity indicator), at 2.08 µM; inhibition: at 2 µM, stronger effect = higher value, 0% TNFa-plus-vehicle, 100% no-TNFa wells
# [2] = inhibitors of mutant huntingtin aggregation, primary screen, imaging, exon1htt(103Q)mCFP cells, high-content imaging (AID 483;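 active = visual image review flags a hit and inhibition of aggregation exceeds 20%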;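 also: compound exposure lasted 3 days before fixation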;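 as to nuclei count: percent of the per-plate median nuclei count of sample wells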); conditions: exon1htt(103Q)mCFP cell line, aggregate imaging, at 2 µM; inhibition of aggregation: stronger effect = higher value; nuclei count: measured here: cell count, toxicity
# [3] = inhibitors of E-selectin induction by TNFa, primary screen, imaging, HUVEC, immunofluorescence, MLSMR starter and 10KST1 sets (AID 487;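 active = visually confirmed hit in the image check and inhibition above 20%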;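 as to inhibition: signal is fraction of cell area covered by stained E-selectin grains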;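 as to nuclei count: 100% = median nuclei count of all wells on the same plate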); conditions: HUVEC TNFalpha-induced E-selectin immunofluorescence imaging, at 2 µM; inhibition: stronger effect = higher value; nuclei count: measured here: cell number, toxicity
# [4] = target: Voltage-gated potassium channel subunit beta-2 (Rattus norvegicus) (UniProt P62483); experiment: KvBeta enzyme negative modulators, primary screen, biochemical, NADPH fluorescence (AID 622;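 active = fluorescence slope higher than the sample average by over 3 SD, cut at about -0.22 in these data, passing the limit was not always enough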;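 also: slope of raw intensity against log time taken from 70 to 1610 s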); conditions: recombinant KvBeta, 4-cyanobenzaldehyde reduction, at 10 µM, stronger effect = higher value
# [5] = target: Voltage-gated potassium channel subunit beta-2 (Rattus norvegicus) (UniProt P62483); experiment: KvBeta positive modulators, primary screen, biochemical, NADPH fluorescence (AID 623;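 active = NADPH fluorescence slope more negative than the mean of all samples by about 3 SD, 99.7% confidence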;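 also: fluorescence intensity change per second fitted from 20 to 320 s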); conditions: Recombinant KvBeta, NADPH fluorescence decrease slope, 10 min; at 10 µM; stronger effect = lower value
# [6] = target: Muscarinic acetylcholine receptor M4 (Homo sapiens) (UniProt P08173); experiment: compounds altering M4/GIRK thallium flux, either direction, primary screen, M4 allosteric agonist project, cell-based, HEK293 M4/GIRK, BTC-AM (AID 625;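 active = fluorescence slope after compound addition differing from the mean of all tested samples at 99.7% confidence, mostly higher but some lower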;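 also: thallium influx through GIRK channels coupled to M4 in HEK293 cells with BTC-AM dye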); conditions: at 10 µM, actives lie on both sides
# How it was run: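 Material: HEK293 cells with M4 receptor and GIRK channels; Times: cells overnight at 37 °C, BTC-AM loading 1 h, reads 2 min total; Technique: kinetic BTC-AM fluorescence sampled at 1 Hz, 10 s pre-addition baseline; Read-out basis: slope over 15–24 s of trace normalized to starting intensity; Controls: carbachol positive, DMSO negative.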
# [7] = inhibitors of Sendai virus-induced IRF3 signaling, primary screen, TLR/RLR signaling modifier project, cell-based, Sendai virus stimulus, luciferase, 10K MLSCN set (AID 602276;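 active = inhibition at or above 50% at 10 µM; inactive = inhibition below 50%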;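 also: firefly luciferase from ISG56 promoter only with Renilla not read in this screen; 0% = Sendai virus plus DMSO and 100% = medium plus DMSO without virus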); conditions: HEK293 RL24 IRF3 luciferase reporter, at 10 µM, stronger effect = higher value
# [8] = inhibitors of poly I:C-induced TLR3 signaling, primary screen, cell-based, poly I:C stimulus, luciferase, 10K MLSCN set (AID 602277); conditions: HEK293-TLR3 RL24 IRF3 luciferase reporter, at 10 µM, stronger effect = higher value
# Sequence of Voltage-gated potassium channel subunit beta-2 (Rattus norvegicus) (P62483 whole entry, looked up): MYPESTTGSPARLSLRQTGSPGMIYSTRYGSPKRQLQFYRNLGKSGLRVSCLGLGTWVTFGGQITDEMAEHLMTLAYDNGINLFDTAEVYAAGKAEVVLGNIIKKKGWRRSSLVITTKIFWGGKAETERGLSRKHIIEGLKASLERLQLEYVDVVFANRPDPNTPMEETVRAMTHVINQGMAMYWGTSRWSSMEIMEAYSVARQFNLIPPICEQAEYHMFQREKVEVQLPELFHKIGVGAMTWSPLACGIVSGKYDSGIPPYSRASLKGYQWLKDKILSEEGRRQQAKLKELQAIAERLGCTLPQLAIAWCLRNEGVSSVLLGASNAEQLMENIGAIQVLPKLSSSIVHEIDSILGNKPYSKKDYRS
# Sequence of Muscarinic acetylcholine receptor M4 (Homo sapiens) (P08173 whole entry, looked up): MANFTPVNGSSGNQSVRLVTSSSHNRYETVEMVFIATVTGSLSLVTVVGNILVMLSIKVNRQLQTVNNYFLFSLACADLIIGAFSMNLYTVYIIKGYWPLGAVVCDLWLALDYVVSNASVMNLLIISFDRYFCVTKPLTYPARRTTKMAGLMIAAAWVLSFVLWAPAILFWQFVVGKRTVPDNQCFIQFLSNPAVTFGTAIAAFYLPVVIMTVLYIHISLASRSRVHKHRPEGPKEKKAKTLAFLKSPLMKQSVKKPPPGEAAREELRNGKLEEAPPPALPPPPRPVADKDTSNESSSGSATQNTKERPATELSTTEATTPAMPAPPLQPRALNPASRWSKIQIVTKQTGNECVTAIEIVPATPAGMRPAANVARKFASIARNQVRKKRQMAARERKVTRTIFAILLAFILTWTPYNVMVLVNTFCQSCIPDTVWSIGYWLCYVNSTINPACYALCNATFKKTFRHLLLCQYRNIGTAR
SMILES,cell count [1],inhibition [1],inhibition of aggregation [2],nuclei count [2] [%],inhibition [3],nuclei count [3] [%],fluorescence slope [4],NADPH fluorescence slope [5],fluorescence slope [6],inhibition [7],inhibition [8]
COc1cc2[nH]c(=O)n(CCCCCC(=O)N3CCN(c4ccccn4)CC3)c(=O)c2cc1OC,195,17.8% (inactive),6% (inactive),100,28.9% (inactive),92.1,-0.216 (inactive),-2.4e-05 (inactive),0.00687 (inactive),19.6% (inactive),-1.9% (inactive)
CC(=O)Nc1ccc(N2CCN(Cc3ccccc3F)CC2)cc1,452,19.4% (inactive),12.1% (inactive),102,34.5% (inactive),120,-0.579 (inactive),-3.8e-05 (inactive),0.0111 (inactive),8.54% (inactive),19% (inactive)
COc1ccc2c(c1)Sc1ccccc1N2CCN(C)C,676,-8.8% (inactive),2.5% (inactive),117,-11.3% (inactive),103,-0.573 (inactive),-2.9e-05 (inactive),0.00495 (inactive),8.63% (inactive),14.5% (inactive)
COc1cc(NC(=O)C2CC(c3cccc(OC)c3OC)=NO2)cc(OC)c1OC (configuration not stated),711,-12.2% (inactive),-18.4% (inactive),76.9,-176% (inactive),104,-0.573 (inactive),2.2e-05 (inactive),0.0048 (inactive),17.4% (inactive),-1.09% (inactive)
CCN(Cc1cc2cc(OC)ccc2[nH]c1=O)C(=O)Cc1ccc(OC)cc1,369,1.8% (inactive),-11.9% (inactive),114,-57.8% (inactive),124,-0.549 (inactive),-9.8e-05 (inactive),0.00319 (inactive),11.4% (inactive),5.34% (inactive)
COc1ccc(-c2cc(C(=O)Nc3ccc(C)cc3)no2)cc1,320,-6.5% (inactive),-11.2% (inactive),108,-9.7% (inactive),103,-0.323 (inactive),-8.4e-07 (inactive),0.00844 (inactive),-20.2% (inactive),-32.3% (inactive)
CCOC(=O)C1=C(Cn2cnc3ccccc32)NC(=O)NC1c1cc(C)ccc1C (configuration not stated),562,-10.3% (inactive),-15.4% (inactive),106,0.3% (inactive),104,-0.461 (inactive),-1.9e-05 (inactive),0.00427 (inactive),27.2% (inactive),19% (inactive)
